Measurements taken from ChEMBL document CHEMBL3124940, “Design, synthesis and biological evaluation of D-ring opened galantamine analogs as multifunctional anti-Alzheimer agents” (Eur J Med Chem, 2014).
The source made the active and inactive calls. No cut-off for these calls is given here.

Tests used:
Rattus norvegicus [1] = test: Toxicity in Wistar rat assessed as total glutathione level in kidney at 1 umol/100 g body weight, ip by fluorometric analysis relative to control; format: organism-based; settings: in vivo
How it was run: (§1)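 Rats dosed i.p.; tissues taken after 24 h. For GSH/GSSG, tissue homogenized in 11 volumes of 0.2 M sodium phosphate (5 mM EDTA, pH 8.0) plus 4 volumes of 25% metaphosphoric acid and centrifuged 12 000 × g, 4 °C, 30 min; supernatant read photometrically (GSH) or fluorometrically (GSSG). Lipid peroxidation products measured as TBARS in 19-volume ice-cold saline homogenates, fluorometrically.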

Rattus norvegicus [2] = test: Toxicity in Wistar rat assessed as kidney weight at 6 umol/100 g body weight, ip relative to control; format: organism-based; settings: in vivo
Rattus norvegicus [3] = test: Toxicity in Wistar rat assessed as kidney weight at 1 umol/100 g body weight, ip relative to control; format: organism-based; settings: in vivo
Rattus norvegicus [4] = test: Toxicity in Wistar rat assessed as GSH level in brain at 6 umol/100 g body weight, ip by fluorometric analysis relative to control; format: organism-based; settings: in vivo
Rattus norvegicus [5] = test: Toxicity in Wistar rat assessed as GSH level in brain at 1 umol/100 g body weight, ip by fluorometric analysis relative to control; format: organism-based; settings: in vivo
Rattus norvegicus [6] = test: Toxicity in Wistar rat assessed as brain weight at 6 umol/100 g body weight, ip relative to control; format: organism-based; settings: in vivo
Rattus norvegicus [7] = test: Toxicity in Wistar rat assessed as ethoxyresorufin-O-deethylation activity in liver measured as resorufin level at 6 umol/100 g body weight, ip by fluorometric analysis relative to control; format: organism-based; settings: in vivo
How it was run: (§2)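 Rats dosed i.p.; after 24 h, liver homogenized 1:3 w/v in 0.1 M sodium phosphate pH 7.4 and centrifuged at 9000 × g, 4 °C, 20 min. Supernatant protein determined by the Biuret method. Ethoxyresorufin-O-deethylation measured fluorometrically as resorufin formed.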

Rattus norvegicus [8] = test: Toxicity in Wistar rat assessed as ethoxycoumarin-O-deethylation activity in liver measured as 7-hydroxycoumarin level at 6 umol/100 g body weight, ip by fluorometric analysis relative to control; format: organism-based; settings: in vivo
Rattus norvegicus [9] = test: Toxicity in Wistar rat assessed as ethoxycoumarin-O-deethylation activity in liver measured as 7-hydroxycoumarin level at 1 umol/100 g body weight, ip by fluorometric analysis relative to control; format: organism-based; settings: in vivo
Rattus norvegicus [10] = test: Toxicity in Wistar rat assessed as ethylmorphine-N-demethylation activity in liver measured as formaldehyde level at 6 umol/100 g body weight, ip by photometric analysis relative to control; format: organism-based; settings: in vivo
Rattus norvegicus [11] = test: Toxicity in Wistar rat assessed as protein content in liver at 1 umol/100 g body weight, ip by Biuret method relative to control; format: organism-based; settings: in vivo; how it was run: as §2
Rattus norvegicus [12] = test: Toxicity in Wistar rat assessed as lipidperoxidation product level in liver at 1 umol/100 g body weight, ip relative to control; format: organism-based; settings: in vivo
Rattus norvegicus [13] = test: Toxicity in Wistar rat assessed as total glutathione level in liver at 6 umol/100 g body weight, ip by fluorometric analysis relative to control; format: organism-based; settings: in vivo
How it was run: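 Rats were dosed, killed 24 h later, and liver and other tissues were taken. Samples were homogenized in 11 vol 0.2 M sodium phosphate (5 mM EDTA, pH 8.0) plus 4 vol 25% metaphosphoric acid, then spun at 12 000 × g, 4 °C, 30 min. GSH was read photometrically and GSSG fluorometrically in the supernatant, alongside total glutathione.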

Rattus norvegicus [14] = test: Toxicity in Wistar rat assessed as total glutathione level in liver at 1 umol/100 g body weight, ip by fluorometric analysis relative to control; format: organism-based; settings: in vivo; how it was run: as §1
Rattus norvegicus [15] = test: Toxicity in Wistar rat assessed as GSSG level in liver at 6 umol/100 g body weight, ip by fluorometric analysis relative to control; format: organism-based; settings: in vivo; how it was run: as §1
Rattus norvegicus [16] = test: Toxicity in Wistar rat assessed as GSSG level in liver at 1 umol/100 g body weight, ip by fluorometric analysis relative to control; format: organism-based; settings: in vivo; how it was run: as §1
Rattus norvegicus [17] = test: Toxicity in Wistar rat assessed as GSH level in liver at 6 umol/100 g body weight, ip by fluorometric analysis relative to control; format: organism-based; settings: in vivo
Rattus norvegicus [18] = test: Toxicity in Wistar rat assessed as liver weight at 6 umol/100 g body weight, ip relative to control; format: organism-based; settings: in vivo
Rattus norvegicus [19] = test: Toxicity in Wistar rat assessed as body weight at 6 umol/100 g body weight, ip relative to control; format: organism-based; settings: in vivo
Rattus norvegicus [20] = test: Toxicity in Wistar rat assessed as body weight at 1 umol/100 g body weight, ip relative to control; format: organism-based; settings: in vivo
[21] = Induction of nitric oxide release in PBS at 100 uM at pH 7.4 after 24 hrs by Griess method in presence of rat serum; format: physicochemical; settings: pH 7.4, 24 h
How it was run: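 Test compound at 100 µM in phosphate buffer pH 7.4, alone or with 90 µL rat serum added, incubated 37 °C for 24 h. Griess reagent added, then 30 min at 37 °C with gentle shaking; absorbance read at 540 nm and blank-corrected. Nitrite quantified against an NaNO2 calibration curve and expressed as % of a theoretical 1 mol NO per mol nitrate; n = 3.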

[22] = target: Amyloid-beta precursor protein (Homo sapiens) (UniProt P05067); test: Inhibition of amyloid beta (1 to 42) aggregation (unknown origin) at 5 uM after 1 hr by thioflavin T fluorescence assay
How it was run: (§3)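 Aβ42 stock (200 µM in DMSO) centrifuged 12,000 rpm for 10 min; supernatant used. Compound (2 µL of 0.2–4.0 mM DMSO stock) and 2 µL Aβ42 stock added to 76 µL PBS pH 7.4, incubated 1 h at room temperature. 80 µL of 5 µM ThT in 50 mM glycine-NaOH pH 8.5 then added; fluorescence read at excitation 430 nm, emission 488 nm.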

[23] = target: Amyloid-beta precursor protein (Homo sapiens) (UniProt P05067); test: Inhibition of amyloid beta (1 to 42) aggregation (unknown origin) at 50 uM after 1 hr by thioflavin T fluorescence assay relative to control; how it was run: as §3
[24] = target: Amyloid-beta precursor protein (Homo sapiens) (UniProt P05067); test: Inhibition of amyloid beta (1 to 42) aggregation (unknown origin) at 100 uM after 1 hr by thioflavin T fluorescence assay relative to control; how it was run: as §3
PC-12 = test: Neuroprotective activity in rat PC12 cells assessed as decrease in amyloid beta (1 to 42)-induced cytotoxicity after 24 hrs by MTT assay; format: functional, cell-based
How it was run: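 PC12 cells in F-12 with 10% FBS at 37 °C, 5% CO2, plated at 2000 cells/well and grown 24 h. Compound added (final 0.008–10 µM, DMSO below 0.5%) with Aβ42 (final 5 µM), 24 h at 37 °C. Aβ42 prepared by HFIP treatment, dried, taken up to 100 µM in F-12 and held 4 °C for 24 h. MTT for 4 h, DMSO solubilization, read at 540 nm; reported as % of control, three independent trials, mean ± SEM.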

Rattus norvegicus [25] = test: Toxicity in Wistar rat assessed as change in movement at 1 umol/100 g body weight, ip; format: organism-based; settings: in vivo
Rattus norvegicus [26] = test: Toxicity in Wistar rat scopolamine-induced cognition impairment model assessed as change in movement at 1 umol/100 g body weight, ip; format: organism-based; settings: in vivo
How it was run: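 60-day-old female Wistar rats were trained in an eight-arm radial maze to no errors in under 60 s on 3 consecutive days; each rat served as its own control. Compound in saline was given i.p., then scopolamine (0.05 mg/100 g, saline, i.p.) 5 min later. Errors plus baits not found after 10 min and total searching time were recorded before and 20, 60 and 120 min after scopolamine; n = 14, mean ± SEM.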

Sequence of Amyloid-beta precursor protein (Homo sapiens) (P05067 whole entry): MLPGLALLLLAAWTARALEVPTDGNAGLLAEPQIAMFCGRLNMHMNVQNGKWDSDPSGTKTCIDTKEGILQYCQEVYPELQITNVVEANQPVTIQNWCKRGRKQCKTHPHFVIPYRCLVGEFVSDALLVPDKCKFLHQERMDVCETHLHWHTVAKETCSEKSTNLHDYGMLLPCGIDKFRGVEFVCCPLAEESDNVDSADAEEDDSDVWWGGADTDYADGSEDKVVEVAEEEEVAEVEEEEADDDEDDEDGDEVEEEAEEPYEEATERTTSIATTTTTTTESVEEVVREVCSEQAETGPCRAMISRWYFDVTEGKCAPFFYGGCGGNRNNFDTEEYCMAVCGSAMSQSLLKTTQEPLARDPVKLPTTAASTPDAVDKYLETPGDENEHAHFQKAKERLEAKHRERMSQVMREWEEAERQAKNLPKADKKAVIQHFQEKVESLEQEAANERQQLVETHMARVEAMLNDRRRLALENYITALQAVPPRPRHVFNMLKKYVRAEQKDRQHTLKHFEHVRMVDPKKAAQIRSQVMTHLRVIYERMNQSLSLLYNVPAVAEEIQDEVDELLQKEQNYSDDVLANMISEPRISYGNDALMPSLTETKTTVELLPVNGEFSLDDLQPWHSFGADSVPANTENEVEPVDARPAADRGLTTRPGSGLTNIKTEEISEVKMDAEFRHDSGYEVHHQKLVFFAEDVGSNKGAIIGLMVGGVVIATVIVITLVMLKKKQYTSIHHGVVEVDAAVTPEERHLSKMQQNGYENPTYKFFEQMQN

Q: For `COc1ccc2c(c1)oc1cccc(CN(C(=O)CCO[N+](=O)[O-])C(C)C)c12`, which Activity (Rattus norvegicus [1]) is on record?
A: The Activity was 1783 µg/g.

Q: What about the Activity (Rattus norvegicus [2]) of the same compound?
A: Its Activity is 0.84 g.

Q: What about the Activity (Rattus norvegicus [3]) of the same compound?
A: Its Activity is 0.93 g.

Q: And the Activity (Rattus norvegicus [4])?
A: Its Activity is 672 µg/g.

Q: And the Activity (Rattus norvegicus [5])?
A: The Activity was 645 µg/g.

Q: And the Activity (Rattus norvegicus [6])?
A: Its Activity is 1.87 g.

Q: And the Activity (Rattus norvegicus [7])?
A: The Activity was 121 pmol/mg/min.

Q: What about the Activity (Rattus norvegicus [8]) of the same compound?
A: Its Activity is 178 pmol/mg/min.

Q: And the Activity (Rattus norvegicus [9])?
A: The Activity was 187 pmol/mg/min.

Q: And the Activity (Rattus norvegicus [10])?
A: Its Activity is 0.52 nmol/mg/min.

Q: What about the Activity (Rattus norvegicus [11]) of the same compound?
A: Its Activity is 66.4 mg/mL.

Q: What about the Activity (Rattus norvegicus [12]) of the same compound?
A: Its Activity is 57.7 nmol/g.

Q: And the Activity (Rattus norvegicus [13])?
A: Its Activity is 3320 µg/g.

Q: What about the Activity (Rattus norvegicus [14]) of the same compound?
A: The Activity was 3365 µg/g.

Q: And the Activity (Rattus norvegicus [15])?
A: Its Activity is 418 µg/g.

Q: What about the Activity (Rattus norvegicus [16]) of the same compound?
A: The Activity was 411 µg/g.

Q: What about the Activity (Rattus norvegicus [17]) of the same compound?
A: Its Activity is 2482 µg/g.

Q: And the Activity (Rattus norvegicus [18])?
A: Its Activity is 8 g.

Q: What about the Activity (Rattus norvegicus [19]) of the same compound?
A: Its Activity is 259 g.

Q: And the Activity (Rattus norvegicus [20])?
A: The Activity was 264 g.

Q: And the Activity [21]?
A: Its Activity is “Active”.

Q: And the inhibition [22]?
A: The inhibition was “inactive”.

Q: What about the inhibition [23] of the same compound?
A: Its inhibition is 19%.

Q: And the inhibition [24]?
A: The inhibition was 25%.

Q: What about the Activity (PC-12) of the same compound?
A: Its Activity is “Dose-dependent effect”.

Q: And the Activity (Rattus norvegicus [25])?
A: Its Activity is “Non-toxic”.

Q: What about the Activity (Rattus norvegicus [26]) of the same compound?
A: The Activity was “Non-toxic”.
